Compounds with a hit are over-represented: about 3.5% of the library has one in this group of screens.
MrgX1 PAM = human MrgX1 positive allosteric modulation, primary screen | Q96LB2 | MrgX1-HEK293, Fluo-4 calcium flux, FDSS; hits give high values | B-score at 10 µM | 310,000 tested, 0.63% active | AID 588675;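 active = plate-corrected calcium response at least 3 library SD above typical, normal starting fluorescence, not activating the receptor alone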;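 note: compound read alongside a low EC10 to EC30 dose of BAM8-22 agonist; peak minus trough fluorescence over baseline measured at the second addition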
Target sequence (Q96LB2 whole entry, looked up): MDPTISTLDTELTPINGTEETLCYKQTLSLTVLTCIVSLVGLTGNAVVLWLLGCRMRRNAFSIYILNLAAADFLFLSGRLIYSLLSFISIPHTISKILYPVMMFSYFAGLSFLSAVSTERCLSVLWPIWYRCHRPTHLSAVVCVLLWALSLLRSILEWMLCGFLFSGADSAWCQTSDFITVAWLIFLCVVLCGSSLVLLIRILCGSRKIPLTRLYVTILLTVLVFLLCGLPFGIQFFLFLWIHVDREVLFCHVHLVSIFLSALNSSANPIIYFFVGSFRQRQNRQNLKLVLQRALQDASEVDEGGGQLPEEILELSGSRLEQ
MrgX1 ag = activates human MrgX1 receptor signaling; Q96LB2; MrgX1-HEK293 cells, Fluo-4 calcium fluorescence, agonist mode; hits give high values; B-score at 10 µM; 310,000 tested, 0.44% active; AID 588627;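 active = calcium response B-score plate-corrected fluorescence ratio at least 3 library SD, with starting fluorescence B-score inside 5 SD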
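Material – MrgX1-expressing HEK293 cells · Input – 15,000 cells seeded per well · Dosing – compound as first of three additions · Times – overnight seeding, then 1 h dark dye loading · Measured by – kinetic Fluo-4 NW fluorescence of intracellular calcium · Read-out – B-scored fluorescence response ratio · Benchmarks – positive and negative control wells on each plate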
RGS4 block = inhibitors of human RGS4. 310,000 tested, 0.45% active. HEK293 M3R/RGS4 inducible, Fluo-4 calcium flux; hits give high values; triggered by carbachol at its EC20. B-score at 10 µM. AID 463165. P49798;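 active = B-score, a plate-corrected calcium signal, over three deviations above library mean, with baseline fluorescence within five deviations of library mean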;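 note: RGS4 expression induced by doxycycline in cells with stable M3 receptor; B-score is computed from the integrated fluorescence ratio over baseline after carbachol; higher B-score means a larger calcium signal and so more RGS4 inhibition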
RGS4 act = potentiators or activators of RGS4; B-score at 10 µM; HEK293 M3R/inducible RGS4, carbachol calcium flux Fluo4; hits give low values; 310,000 tested, 0.92% active;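 active = B-score of the integrated calcium signal more than 4 SD below the library mean, with starting fluorescence not abnormally high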;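 note: negative B-score means reduced calcium response which marks RGS4 activation or potentiation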
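System – HEK293 FlpIn-TREx cells, stable M3R, doxycycline-inducible RGS4 · Reagent – ECmax carbachol challenge · Times – compound preincubation 20 min at room temperature before agonist · Technique – Fluo4 fluorescence kinetic imaging of calcium · Measure – B score of integrated Fluo4 ratio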
MrgX1 antagonist = antagonists of human MrgX1 receptor; Q96LB2; MRGX1-HEK293 calcium flux, Fluo-4, BAM8-22 antagonism; hits give low values; B-score at 10 µM; 310,000 tested, 1.3% active; AID 588676;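 active = calcium-response B-score plate-corrected more than 3 library SD below zero, starting fluorescence within 5 deviations, no agonist response on first addition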;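 note: peak minus trough fluorescence over baseline after final BAM8-22 challenge near maximal dose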
MrgX1 ag confirm = confirmation of human MrgX1 receptor agonists; shares compounds with MrgX1 ag; MrgX1-HEK293, Fluo-4 calcium fluorescence, FDSS; activation, % at 10 µM; 600 tested, 78% active; AID 602412;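 active = calcium signal rise, corrected for plate position, at least 3 library SD high, with starting brightness within 5 such deviations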
HEK293 Ca flux = activity in parental HEK293 cells lacking MrgX1; shares compounds with MrgX1 antagonist; Fluo-4 calcium fluorescence, FDSS; fluorescence ratio F(max-min)/F0 at 10 µM; 4,000 tested, 2% active;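 active = duplicate-averaged calcium fluorescence ratio at least three times the standard deviation of buffer wells, a nonspecific response in parental cells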
HEK293 Ca counter = counter-screen for MrgX1 allosteric activators: effect in parental HEK293 cells; parental HEK293 calcium flux, Fluo-4 fluorescence ratio; hits give high values; fluorescence ratio F(max-min)/F0 at 10 µM; AID 624114; 4,000 tested, 0.4% active; shares compounds with MrgX1 antagonist;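 active = calcium fluorescence ratio, averaged over duplicates, at least 3 SD of the buffer-well ratio, meaning a nonspecific response in receptor-free cells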;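 note: untransfected parental HEK293 lacking MrgX1 used as counterscreen for MrgX1 allosteric activators; fluorescence change taken during the second addition on a kinetic imager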
HEK293 Ca cntr2 = MrgX1 activator counter-screen hit in parental HEK293 cells. shares compounds with MrgX1 antagonist. Fluo-4 calcium fluorescence (FDSS); hits give high values. fluorescence ratio F(max-min)/F0 at 10 µM. 4,000 tested, 8.7% active. AID 624115;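 active = calcium fluorescence ratio at least three times the spread of buffer wells, meaning a non-specific response in parental cells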
An asterisk follows results filed as active; i = inactive; nt = no result shown.

SMILES	MrgX1 PAM	MrgX1 ag	RGS4 block	RGS4 act	MrgX1 antagonist	MrgX1 ag confirm	HEK293 Ca flux	HEK293 Ca counter	HEK293 Ca cntr2
Cc1c(C)c2ccc(OC(C)C(=O)N3CC[C@@]4(O)CCCC[C@H]4C3)cc2oc1=O (stereo partly specified)	i	i	i	i	i	nt	nt	nt	nt
O=C1CCCN1CCCNc1ccc2nnc(CCC(=O)N3CCN(c4ccc(F)cc4)CC3)n2n1	i	i	i	i	i	nt	nt	nt	nt
COc1ccccc1NS(=O)(=O)c1cc(C(=O)NCCC(C)C)ccc1F	i	35*	i	i	i	313%*	i	i	101*
CC(Oc1ccccc1)C(=O)Nc1nnc(S(=O)(=O)N(C)c2ccccc2)s1 (stereo unspecified)	i	29*	i	i	i	95%*	i	i	46*
Cc1cccc(NC(=S)N2CCN(S(=O)(=O)c3ccc(F)cc3)CC2)c1	i	i	i	i	i	nt	nt	nt	nt
Cc1sc2ncnc(N(C)C3CCCCC3)c2c1C	i	38*	i	i	i	i	i	i	i
CCN(CC)N=Nc1ccc(S(=O)(=O)N2CCSC2C(=O)O)cc1 (stereo unspecified)	i	i	i	i	i	nt	nt	nt	nt
Cc1noc(C)c1CCC(=O)N1CCCC(CCC(=O)NCc2ccccc2F)C1 (stereo unspecified)	i	i	i	i	i	nt	nt	nt	nt
Cc1cc(=O)[nH]c(SCC(=O)Nc2ccc(Br)cc2)c1C#N	i	72*	i	i	i	375%*	i	i	84*
Cc1ccc(-c2n[nH]c(=O)c3ccccc23)cc1S(=O)(=O)NCC1CCCO1 (stereo unspecified)	i	40*	i	i	i	174%*	i	i	i
COC(=O)Nc1ccc(S(=O)(=O)NC2CCCCC2)cc1	i	i	i	i	i	nt	nt	nt	nt
Cc1[nH]n(-c2ccccc2)c(=O)c1N=Nc1nccs1	i	66*	i	i	i	261%*	i	i	51*
COc1ccnc(CSC(N)=Nc2ccccc2C(F)(F)F)c1	i	33*	i	i	i	102%*	i	i	i
O=c1c2ccccc2sn1-c1ccccc1	i	41*	i	i	i	229%*	i	i	49*
O=C(O)CCC(=O)NNC(=O)COc1cccc(Cl)c1	i	i	i	i	i	nt	nt	nt	nt
COc1ccc(NS(=O)(=O)c2ccc(OC)c(NC(=O)CCC3CCCC3)c2)cc1	i	i	i	i	i	nt	nt	nt	nt
COC(=O)c1c(NC(=O)CN2C(=O)NC3(CCc4ccccc4C3)C2=O)sc2c1CCCCC2 (stereo unspecified)	i	29*	i	i	i	225%*	i	i	75*
Cc1cc(Nc2ccc(Cl)cc2)nc(N)n1	i	35*	i	i	i	207%*	i	i	i
O=C(O)C/C(=C\c1cc(Cl)c2c(c1)OCO2)c1nc2ccccc2s1	i	35*	i	i	i	91%*	i	i	i
CC1CCCCN1S(=O)(=O)c1ccc(C(=O)Nc2nnc(-c3ccncc3)o2)cc1 (stereo unspecified)	i	i	i	i	i	nt	nt	nt	nt
Cc1noc(NS(=O)(=O)c2ccc(N/C=C\C(=O)c3cccs3)cc2)c1C	i	i	i	i	i	nt	nt	nt	nt
COc1ccccc1NCc1nnc(-c2ccccc2)o1	i	i	i	i	i	nt	nt	nt	nt
O=C1NC(=S)N/C1=C/c1cccc2ccccc12	i	i	i	i	i	nt	nt	nt	nt
O=C(O)c1cccnc1SCC(=O)N1CCCc2ccccc21	i	36*	i	i	i	i	i	i	i

Assay outcomes deposited in PubChem by Johns Hopkins Ion Channel Center.
